Calls of active or inactive are those of the source. The rule behind the calls is not given here.
Legend:
[1] = Intrinsic clearance in Sprague-Dawley rat liver microsomes at 1 uM preincubated for 5 mins followed by NADPH addition and measured after 45 mins by LC/MS/MS analysis; assay type: ADME, microsome; conditions: read-out: CLH
Mus musculus [2] = experiment: Toxicity in Swiss Webster mouse assessed as effect on animal behavior at 200 mg/kg, po administered as single dose measured after 48 hrs; assay type: organism-based; conditions: in vivo
Method in brief: (§1)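 Swiss Webster mice (21–23 g, n=3) get a single oral 200 mg/kg dose, given as in the PK study. They are inspected for toxic and sub-toxic signs per OECD guidelines (behaviour, motility, neurological state, skin, fur), and body weight is tracked 0–48 h. At 48 h, mice are euthanized and organ weights are normalized to body weight. Blood is taken for haematology and plasma biochemistry.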

[3] = target: Putative lanosterol 14-alpha-demethylase (Leishmania infantum, UniProt A2TEF2); experiment: Binding affinity to Leishmania infantum CYP51 expressed in Escherichia coli
Method in brief: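 Purified E. coli-expressed L. infantum CYP51 at 0.5 μM is titrated with ligand at 0.1–1 μM in 5 cm path cuvettes. Difference-spectrum absorbance change Δ(A430−A411) is plotted against ligand concentration. Apparent Kd comes from a Morrison (quadratic) tight-binding fit by nonlinear regression.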

[4] = target: Sterol 14-alpha demethylase (Trypanosoma cruzi (strain CL Brener), UniProt Q7Z1V1); experiment: Binding affinity to Trypanosoma cruzi Y CYP51A expressed in Escherichia coli
Method in brief: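 Recombinant CYP51A from Y strain T. cruzi, expressed in E. coli and purified, titrated spectrally at 0.5 μM P450 in 5 cm path cuvettes with ligand over 0.1–1 μM. Type of absorbance change in difference spectra Δ(A430-A411) plotted against ligand concentration. Apparent Kd obtained by fitting to the Morrison quadratic tight-binding equation by nonlinear regression.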

Mus musculus [5] = experiment: Toxicity in Swiss Webster mouse assessed as effect on skin at 200 mg/kg, po administered as single dose measured after 48 hrs; assay type: organism-based; conditions: in vivo; method in brief: as §1
[6] = Half life in CD1 mouse liver microsomes at 1 uM preincubated for 5 mins followed by NADPH addition and measured by LC/MS/MS analysis; assay type: ADME, microsome; conditions: mouse, microsomes, 1 µM
Mus musculus [7] = experiment: Toxicity in Swiss Webster mouse assessed as effect on biochemical plasma parameters at 200 mg/kg, po administered as single dose measured after 48 hrs; assay type: organism-based; conditions: in vivo; method in brief: as §1
[8] = Drug uptake in BALB/c mouse lungs at 25 mg/kg, po via gavage measured after 4 hrs post dose by […]; assay type: ADME, organism-based, Lung; conditions: read-out: Drug uptake
Method in brief: (§2)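 BALB/c mice get a single oral gavage dose of 25 mg/kg; tissues are collected 4 h post-dose. About 100 mg tissue is diluted 5-fold in PBS and homogenized. Homogenate is extracted as for plasma (ketoconazole internal standard, acetonitrile extraction) and quantified by HPLC-UV at 291 nm, 0.1 μM detection limit, n=2.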

Mus musculus [9] = experiment: Toxicity in Swiss Webster mouse assessed as effect on motility at 200 mg/kg, po administered as single dose measured after 48 hrs; assay type: organism-based; conditions: in vivo; method in brief: as §1
Mus musculus [10] = experiment: Toxicity in Swiss Webster mouse assessed as effect on spleen weight at 200 mg/kg, po administered as single dose measured after 48 hrs; assay type: organism-based; conditions: in vivo; method in brief: as §1
Trypanosoma cruzi [11] = experiment: Antiparasitic activity against GFP-expressing Trypanosoma cruzi Y amastigote formss infected in cardiomyocytes assessed as reduction in rate of parasite multiplication within infected cardiomyocytes measured at 72 hrs post infection by fluorescence microscopy; assay type: functional, organism-based
Method in brief: (§3)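 GFP-expressing trypomastigotes (Tulahuen or Y strain) infect cardiomyocyte monolayers at 10 parasites per cell, in DMEM + 10% FBS. Unbound parasites are washed off. At 24 h of infection, inhibitors at 0.5–25 nM in DMSO/DMEM are added and cultured 48 h. Read-out is at 72 h post-infection as GFP fluorescence (RFU) after PBS wash; microscopy uses paraformaldehyde fixation, DAPI and phalloidin stain. Triplicate.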

Mus musculus [12] = experiment: Toxicity in Swiss Webster mouse assessed as effect on fur profile at 200 mg/kg, po administered as single dose measured after 48 hrs; assay type: organism-based; conditions: in vivo; method in brief: as §1
[13] = target: Putative lanosterol 14-alpha-demethylase (Leishmania infantum) (UniProt A2TEF2); experiment: Inhibition of Leishmania infantum CYP51 expressed in Escherichia coli using [3-3H]-obtusifoliol as substrate after 60 mins by LC-MS analysis
Method in brief: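 Reconstituted reaction: 1 μM purified CYP51, 2 μM T. brucei NADPH-P450 reductase, 100 μM dilauroylphosphatidylcholine, isocitrate dehydrogenase/isocitrate regeneration, 50 mM K phosphate pH 7.2, 10% glycerol. [3-3H]sterol substrate at 50 μM final (eburicol for T. cruzi; obtusifoliol for T. brucei and L. infantum) with inhibitor at 1.1 μM final. Preincubate 60 s at 37 °C, start with 100 μM NADPH, run 60 min, EtOAc extraction. Gives % inhibition of 14α-demethylation, triplicate, mean ± SD.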

[14] = Hepatic clearance in Sprague-Dawley rat liver microsomes at 1 uM preincubated for 5 mins followed by NADPH addition and measured after 45 mins by LC/MS/MS analysis; assay type: ADME, microsome
Method in brief: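 Pooled liver microsomes at 0.5 mg/mL: human (mixed gender), male Sprague-Dawley rat, or male CD-1 mouse, with test compound at 1 μM, triplicate. In vitro t1/2 is scaled to CLint (45 mg microsomes/g liver; 45 g liver/kg scaling factor). CLhep uses well-stirred model with hepatic blood flow 21 (human), 70 (rat), 90 (mouse) mL/min/kg.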

[15] = Drug uptake in BALB/c mouse spleen at 25 mg/kg, po via gavage measured after 4 hrs post dose by […]; assay type: ADME, organism-based; conditions: read-out: Drug uptake; method in brief: as §2
[16] = Hepatic clearance in human liver microsomes at 1 uM preincubated for 5 mins followed by NADPH addition and measured after 45 mins by LC/MS/MS analysis; assay type: ADME, microsome
[17] = Drug uptake in BALB/c mouse heart at 25 mg/kg, po via gavage measured after 4 hrs post dose by […]; assay type: ADME, organism-based; conditions: read-out: Drug uptake; method in brief: as §2
Mus musculus [18] = experiment: Toxicity in Swiss Webster mouse assessed as effect on body weight at 200 mg/kg, po administered as single dose measured after 48 hrs; assay type: organism-based; conditions: in vivo; method in brief: as §1
Mus musculus [19] = experiment: Toxicity in Swiss Webster mouse assessed as effect on lung weight at 200 mg/kg, po administered as single dose measured after 48 hrs; assay type: organism-based; conditions: in vivo; method in brief: as §1
Trypanosoma cruzi [20] = experiment: Antiparasitic activity against GFP-expressing Trypanosoma cruzi Tulahuen amastigote formss infected in cardiomyocytes assessed as reduction in rate of parasite multiplication within infected cardiomyocytes measured at 72 hrs post infection by fluorescence microscopy; assay type: functional, organism-based; method in brief: as §3
Mus musculus [21] = experiment: Toxicity in Swiss Webster mouse assessed as effect on neurological conditions at 200 mg/kg, po administered as single dose measured after 48 hrs; assay type: organism-based; conditions: in vivo; method in brief: as §1
[22] = Intrinsic clearance in CD1 mouse liver microsomes at 1 uM preincubated for 5 mins followed by NADPH addition and measured after 45 mins by LC/MS/MS analysis; assay type: ADME, microsome; conditions: read-out: CLH
[23] = Half life in human liver microsomes at 1 uM preincubated for 5 mins followed by NADPH addition and measured by LC/MS/MS analysis; assay type: ADME, microsome; conditions: microsomes, 1 µM
Mus musculus [24] = experiment: Toxicity in Swiss Webster mouse assessed as effect on kidney weight at 200 mg/kg, po administered as single dose measured after 48 hrs; assay type: organism-based; conditions: in vivo; method in brief: as §1
[25] = Hepatic clearance in CD1 mouse liver microsomes at 1 uM preincubated for 5 mins followed by NADPH addition and measured after 45 mins by LC/MS/MS analysis; assay type: ADME, microsome
Mus musculus [26] = experiment: Toxicity in Swiss Webster mouse assessed as effect on heart weight at 200 mg/kg, po administered as single dose measured after 48 hrs; assay type: organism-based; conditions: in vivo; method in brief: as §1

Chain of Putative lanosterol 14-alpha-demethylase (Leishmania infantum) (A2TEF2 1-480): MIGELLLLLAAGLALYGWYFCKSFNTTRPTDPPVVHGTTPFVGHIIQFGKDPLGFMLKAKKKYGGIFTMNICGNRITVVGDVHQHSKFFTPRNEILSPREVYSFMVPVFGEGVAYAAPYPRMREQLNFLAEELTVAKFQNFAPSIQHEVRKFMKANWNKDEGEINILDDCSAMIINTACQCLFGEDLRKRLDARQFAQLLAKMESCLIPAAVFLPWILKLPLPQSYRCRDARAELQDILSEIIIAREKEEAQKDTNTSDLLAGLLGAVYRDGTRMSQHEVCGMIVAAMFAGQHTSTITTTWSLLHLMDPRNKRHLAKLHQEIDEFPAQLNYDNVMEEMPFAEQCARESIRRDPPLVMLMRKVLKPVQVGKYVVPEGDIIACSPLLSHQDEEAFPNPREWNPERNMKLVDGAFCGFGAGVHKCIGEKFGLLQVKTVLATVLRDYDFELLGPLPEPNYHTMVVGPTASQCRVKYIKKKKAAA
Chain of Putative lanosterol 14-alpha-demethylase (A2TEF2 whole entry): as the sequence (A2TEF2 1-480) above
Chain of Sterol 14-alpha demethylase (Q7Z1V1 whole entry): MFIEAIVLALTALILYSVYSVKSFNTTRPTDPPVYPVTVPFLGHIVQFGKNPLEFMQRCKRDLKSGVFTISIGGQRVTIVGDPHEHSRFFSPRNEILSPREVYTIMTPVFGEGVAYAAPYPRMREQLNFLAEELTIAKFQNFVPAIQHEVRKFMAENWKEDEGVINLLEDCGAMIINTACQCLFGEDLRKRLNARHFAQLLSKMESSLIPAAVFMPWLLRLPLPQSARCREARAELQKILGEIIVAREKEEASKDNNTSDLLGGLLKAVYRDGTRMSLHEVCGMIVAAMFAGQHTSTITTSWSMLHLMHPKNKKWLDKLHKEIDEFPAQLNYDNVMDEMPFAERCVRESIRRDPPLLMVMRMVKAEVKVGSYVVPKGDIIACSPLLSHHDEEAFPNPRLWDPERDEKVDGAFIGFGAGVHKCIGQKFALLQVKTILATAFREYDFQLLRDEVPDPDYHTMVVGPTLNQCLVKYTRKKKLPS

Compound: O=C(N[C@@H](Cn1ccnc1)c1c(F)cc(-c2ccc(F)cc2)cc1F)c1ccc(-c2nnc(-c3ccccc3)o2)cc1
- CLint scaled at 1 µM [1]: 55.8 mL/min/kg
- Activity (Mus musculus [2]): Non-Toxic
- Kd [3]: 24 nM
- Kd [4]: 8.4 nM
- Activity (Mus musculus [5]): Non-Toxic
- t1/2 [6]: 23 min
- Activity (Mus musculus [7]): Non-Toxic
- concentration at 4 h [8]: 57 µM
- Activity (Mus musculus [9]): Non-Toxic
- Activity (Mus musculus [10]): Non-Toxic
- EC50 (Trypanosoma cruzi [11]): 1 nM
- Activity (Mus musculus [12]): Non-Toxic
- inhibition [13]: Active
- CLhep predicted at 1 µM [14]: 31.1 mL/min/kg
- concentration at 4 h [15]: 63 µM
- CLhep predicted at 1 µM [16]: 10.1 mL/min/kg
- concentration at 4 h [17]: 56 µM
- Activity (Mus musculus [18]): Non-Toxic
- Activity (Mus musculus [19]): Non-Toxic
- EC50 (Trypanosoma cruzi [20]): 0.5 nM
- Activity (Mus musculus [21]): Non-Toxic
- CLint scaled at 1 µM [22]: 237 mL/min/kg
- t1/2 [23]: 64 min
- Activity (Mus musculus [24]): Non-Toxic
- CLhep predicted at 1 µM [25]: 65.2 mL/min/kg
- Activity (Mus musculus [26]): Non-Toxic

— ChEMBL document CHEMBL4257584, “Sterol 14α-Demethylase Structure-Based Optimization of Drug Candidates for Human Infections with the Protozoan Trypanosomatidae” (J Med Chem, 2018)
